Measurements from ChEMBL document CHEMBL5543089, “Discovery of a novel, highly potent EZH2 PROTAC degrader for targeting non-canonical oncogenic functions of EZH2” (Eur J Med Chem, 2024).
Activity calls are given as the source filed them. No cut-off for these calls is given here.

Legend:
[1] = biological target: Protein arginine N-methyltransferase 8 (Homo sapiens) (UniProt Q9NR22); assay: Inhibition of human PRMT8 assessed as methyltransferase activity using Histone H4 as substrate at 10 uM by radioisotope based MT HotSpot assay relative to control
Summary of the method: (§1)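 Radioisotope-based methyltransferase assay (MT HotSpot) run by a contract lab. Compound was tested at 10 μM against a panel of 20 methyltransferases, in duplicate. Values are means ± SD of two replicates.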

[2] = biological target: T1, von Hippel-Lindau disease tumor suppressor/Histone-lysine N-methyltransferase EZH2 (Homo sapiens, UniProt Q15910+P40337); assay: PROTAC activity at VHL/EZH2 degradation in human MV4-11 cells assessed as protein degradation at 0.03 to 0.3 microM measured after 24 hrs by Western blot analysis; format: cell-based; settings: dose 0.03-0.3 µM
Summary of the method: (§2)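 Cells were seeded at 0.5–2 million per well and treated for 24 h, or for the stated times at 300 nM in the time course. Lysis was in RIPA with protease inhibitors; ~10 μg protein was run on SDS-PAGE and blotted to PVDF. Detection used fluorescent immunoblotting for EZH2, EED and SUZ12, with β-actin as loading control. Blots are representative of two biological experiments.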
Target sequence in this assay (P40337 whole entry, looked up): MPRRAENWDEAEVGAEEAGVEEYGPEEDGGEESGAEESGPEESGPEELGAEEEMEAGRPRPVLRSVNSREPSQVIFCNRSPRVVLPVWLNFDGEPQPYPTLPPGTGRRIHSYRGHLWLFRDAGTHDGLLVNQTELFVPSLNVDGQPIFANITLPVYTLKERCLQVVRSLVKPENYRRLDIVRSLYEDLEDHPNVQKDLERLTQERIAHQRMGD
Target sequence in this assay (Q15910 whole entry, looked up): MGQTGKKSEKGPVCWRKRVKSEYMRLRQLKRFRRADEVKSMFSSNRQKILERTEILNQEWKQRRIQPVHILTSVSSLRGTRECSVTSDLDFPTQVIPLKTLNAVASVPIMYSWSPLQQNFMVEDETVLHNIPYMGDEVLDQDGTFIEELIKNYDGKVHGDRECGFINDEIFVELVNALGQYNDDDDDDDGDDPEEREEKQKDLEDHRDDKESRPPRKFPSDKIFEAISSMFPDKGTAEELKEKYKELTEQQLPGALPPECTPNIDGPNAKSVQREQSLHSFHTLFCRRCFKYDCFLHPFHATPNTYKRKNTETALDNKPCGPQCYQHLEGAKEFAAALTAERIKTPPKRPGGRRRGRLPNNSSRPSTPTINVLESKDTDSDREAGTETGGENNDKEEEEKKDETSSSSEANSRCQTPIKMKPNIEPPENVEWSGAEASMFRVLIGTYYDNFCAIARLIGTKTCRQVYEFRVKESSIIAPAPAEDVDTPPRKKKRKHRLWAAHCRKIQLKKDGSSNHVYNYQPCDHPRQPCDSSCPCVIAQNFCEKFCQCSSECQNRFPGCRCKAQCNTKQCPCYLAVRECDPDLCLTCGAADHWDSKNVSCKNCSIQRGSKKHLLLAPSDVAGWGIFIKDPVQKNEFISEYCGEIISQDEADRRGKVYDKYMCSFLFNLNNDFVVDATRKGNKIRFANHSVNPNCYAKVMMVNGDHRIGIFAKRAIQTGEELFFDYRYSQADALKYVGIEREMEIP

[3] = Cmax in mouse at 50 mg/kg, ip measured after 4 hrs; format: ADME, organism-based; settings: in vivo
[4] = biological target: T1, von Hippel-Lindau disease tumor suppressor/Histone-lysine N-methyltransferase EZH2; assay: PROTAC activity at VHL/EZH2 degradation in MLLr AML cell line human EOL1 cells assessed as protein degradation at 0.5 uM measured after 24 hrs in presence of 5 uM VHL-1 by Western blot analysis; format: cell-based
Summary of the method: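 EOL-1 cells were pre-treated for 2 h with MLN4924 (0.05 μM), EPZ-6438 (5 μM) or VHL-1 (5 μM), then given 0.5 μM degrader for 24 h. EZH2 was assessed by Western blot against β-actin. Blots are representative of two biological experiments.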
Target sequence in this assay (P40337 whole entry, looked up): as the sequence (P40337 whole entry, looked up) above
Target sequence in this assay (Q15910 whole entry, looked up): as the sequence (Q15910 whole entry, looked up) above

[5] = biological target: T1, von Hippel-Lindau disease tumor suppressor/Histone-lysine N-methyltransferase EZH2; assay: PROTAC activity at VHL/EZH2 degradation in MLLr AML cell line human EOL1 cells assessed as protein degradation at 0.3 uM measured after 24 hrs by Western blot analysis; format: cell-based; summary of the method: as §2
Target sequence in this assay (P40337 whole entry, looked up): as the sequence (P40337 whole entry, looked up) above
Target sequence in this assay (Q15910 whole entry, looked up): as the sequence (Q15910 whole entry, looked up) above

[6] = biological target: Histone-lysine N-methyltransferase SUV39H1 (Homo sapiens) (UniProt O43463); assay: Inhibition of human SUV39H1 assessed as methyltransferase activity using Histone H3 as substrate at 10 uM by radioisotope based MT HotSpot assay relative to control; summary of the method: as §1
[7] = biological target: T1, von Hippel-Lindau disease tumor suppressor/Histone-lysine N-methyltransferase EZH2; assay: PROTAC activity at VHL/EZH2 degradation in hMLLr AML cell line EOL1 cells assessed as protein degradation at 0.1 uM measured after 24 hrs by Western blot analysis; format: cell-based; summary of the method: as §2
Target sequence in this assay (P40337 whole entry, looked up): as the sequence (P40337 whole entry, looked up) above
Target sequence in this assay (Q15910 whole entry, looked up): as the sequence (Q15910 whole entry, looked up) above

[8] = biological target: T1, von Hippel-Lindau disease tumor suppressor/Histone-lysine N-methyltransferase EZH2; assay: PROTAC activity at VHL/EZH2 degradation in human BT-549 cells assessed as protein degradation at 0.1 to 3 uM measured after 48 hrs by Western blot analysis; format: cell-based; settings: dose 0.1-3 µM
Summary of the method: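 BT549 (RPMI-1640) and MDA-MB-468 (DMEM) cells were treated for 48 h. RIPA lysates (~10 μg) were immunoblotted for EZH2 with β-actin as loading control. Blots are representative of three biological experiments.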
Target sequence in this assay (P40337 whole entry, looked up): as the sequence (P40337 whole entry, looked up) above
Target sequence in this assay (Q15910 whole entry, looked up): as the sequence (Q15910 whole entry, looked up) above

[9] = biological target: T1, von Hippel-Lindau disease tumor suppressor/Histone-lysine N-methyltransferase EZH2; assay: PROTAC activity at VHL/EZH2 degradation in hMLLr AML cell line EOL1 cells assessed as protein degradation measured after 24 hrs by Western blot analysis; format: cell-based; summary of the method: as §2
Target sequence in this assay (Q15910 whole entry): as the sequence (Q15910 whole entry, looked up) above
Target sequence in this assay (P40337 whole entry): as the sequence (P40337 whole entry, looked up) above

BT-549 [10] = assay: Inhibition of cell growth in human BT-549 cell spheroid TNBC model assessed as reduction in size of spheroid at 2.5 to 20 uM measured after 5 days by 3D cell culture assay; format: functional, cell-based; settings: dose 2.5-20 µM, time 5.0 day
Summary of the method: (§3)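 BT549 cells were coated with nanoshuttle (1 μL per 2000 cells, 24 h) and magnetically levitated in low-adhesion plates. They were grown 7 days at 37 °C until a single solid spheroid formed, then treated 5 d with compound or DMSO. Spheroid area was measured from images, and viability by CellTiter-Glo 3D. Data are means ± SD of three biological experiments, analysed by one-way ANOVA.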

[11] = biological target: Histone-lysine N-methyltransferase, H3 lysine-79 specific (Homo sapiens) (UniProt Q8TEK3); assay: Inhibition of human DOT1L assessed as methyltransferase at 10 uM by radioisotope based MT HotSpot assay relative to control; summary of the method: as §1
[12] = biological target: PRMT5/MEP50 complex (Homo sapiens) (UniProt O14744+Q9BQA1); assay: Inhibition of human PRMT5/MEP50 assessed as methyltransferase activity using Histone H2A as substrate at 10 uM by radioisotope based MT HotSpot assay relative to control; format: protein-complex assay; summary of the method: as §1
[13] = biological target: Protein arginine N-methyltransferase 6 (Homo sapiens) (UniProt Q96LA8); assay: Inhibition of human PRMT6 assessed as methyltransferase activity using GST-GAR as substrate at 10 uM by radioisotope based MT HotSpot assay relative to control; summary of the method: as §1
MDA-MB-468 = assay: Anti-proliferative activity against human MDA-MB-468 cells assessed as cell growth inhibition measured after 5 days incubation by CCK-8 assay; format: functional, cell-based; settings: MDA-MB-468, 120 h
Summary of the method: (§4)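 Cells plated at 3,000–10,000 per well and exposed to serial dilutions for 5 days at 37 °C. CCK-8 (1x) was added for 2–4 h, with absorbance read at 450 nm against a 690 nm reference. IC50 was taken from curve fits. Leukemia lines were grown in RPMI-1640, K562 in IMDM and MDA-MB-468 in DMEM, all with 10 % FBS. Values are means ± SD of two biological experiments (three for BT549 and MDA-MB-468).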

MV4-11 = assay: Anti-proliferative activity against human MV4-11 cells assessed as cell viability measured after 5 days incubation by CCK-8 assay; format: functional, cell-based; settings: MV4-11, 120 h; summary of the method: as §4
[14] = biological target: Histone-lysine N-methyltransferase SUV39H2 (Homo sapiens) (UniProt Q9H5I1); assay: Inhibition of human SUV39H2 assessed as methyltransferase activity using Histone H3 as substrate at 10 uM by radioisotope based MT HotSpot assay relative to control
[15] = biological target: Histone-lysine N-methyltransferase SETD7 (Homo sapiens) (UniProt Q8WTS6); assay: Inhibition of human SET7/9 assessed as methyltransferase activity using Core histone as substrate at 10 uM by radioisotope based MT HotSpot assay relative to control; summary of the method: as §1
BT-549 [16] = assay: Anti-proliferative activity against human BT-549 cells spheroid TNBC model assessed as decrease in cell viability at 2.5 to 20 uM by Cell Titer Glo 3D assay; format: functional, cell-based; settings: dose 2.5-20 µM; summary of the method: as §3
[17] = biological target: Protein arginine N-methyltransferase 3 (Homo sapiens) (UniProt O60678); assay: Inhibition of human PRMT3 assessed as methyltransferase activity using Histone H3 as substrate at 10 uM by radioisotope based MT HotSpot assay relative to control; summary of the method: as §1
[18] = Toxicity in mouse at 50 mg/kg, ip measured after 4 hrs; format: organism-based; settings: in vivo
[19] = biological target: Protein arginine N-methyltransferase 7 (Homo sapiens) (UniProt Q9NVM4); assay: Inhibition of human PRMT7 assessed as methyltransferase activity using GST-GAR as substrate at 10 uM by radioisotope based MT HotSpot assay relative to control; summary of the method: as §1
[20] = biological target: Histone-lysine N-methyltransferase NSD2 (Homo sapiens) (UniProt O96028); assay: Inhibition of human NSD2 assessed as methyltransferase activity using Nucleosomes as substrate at 10 uM by radioisotope based MT HotSpot assay relative to control; summary of the method: as §1

Histone-lysine N-methyltransferase, H3 lysine-79 specific (Homo sapiens), sequence (Q8TEK3 whole entry, looked up): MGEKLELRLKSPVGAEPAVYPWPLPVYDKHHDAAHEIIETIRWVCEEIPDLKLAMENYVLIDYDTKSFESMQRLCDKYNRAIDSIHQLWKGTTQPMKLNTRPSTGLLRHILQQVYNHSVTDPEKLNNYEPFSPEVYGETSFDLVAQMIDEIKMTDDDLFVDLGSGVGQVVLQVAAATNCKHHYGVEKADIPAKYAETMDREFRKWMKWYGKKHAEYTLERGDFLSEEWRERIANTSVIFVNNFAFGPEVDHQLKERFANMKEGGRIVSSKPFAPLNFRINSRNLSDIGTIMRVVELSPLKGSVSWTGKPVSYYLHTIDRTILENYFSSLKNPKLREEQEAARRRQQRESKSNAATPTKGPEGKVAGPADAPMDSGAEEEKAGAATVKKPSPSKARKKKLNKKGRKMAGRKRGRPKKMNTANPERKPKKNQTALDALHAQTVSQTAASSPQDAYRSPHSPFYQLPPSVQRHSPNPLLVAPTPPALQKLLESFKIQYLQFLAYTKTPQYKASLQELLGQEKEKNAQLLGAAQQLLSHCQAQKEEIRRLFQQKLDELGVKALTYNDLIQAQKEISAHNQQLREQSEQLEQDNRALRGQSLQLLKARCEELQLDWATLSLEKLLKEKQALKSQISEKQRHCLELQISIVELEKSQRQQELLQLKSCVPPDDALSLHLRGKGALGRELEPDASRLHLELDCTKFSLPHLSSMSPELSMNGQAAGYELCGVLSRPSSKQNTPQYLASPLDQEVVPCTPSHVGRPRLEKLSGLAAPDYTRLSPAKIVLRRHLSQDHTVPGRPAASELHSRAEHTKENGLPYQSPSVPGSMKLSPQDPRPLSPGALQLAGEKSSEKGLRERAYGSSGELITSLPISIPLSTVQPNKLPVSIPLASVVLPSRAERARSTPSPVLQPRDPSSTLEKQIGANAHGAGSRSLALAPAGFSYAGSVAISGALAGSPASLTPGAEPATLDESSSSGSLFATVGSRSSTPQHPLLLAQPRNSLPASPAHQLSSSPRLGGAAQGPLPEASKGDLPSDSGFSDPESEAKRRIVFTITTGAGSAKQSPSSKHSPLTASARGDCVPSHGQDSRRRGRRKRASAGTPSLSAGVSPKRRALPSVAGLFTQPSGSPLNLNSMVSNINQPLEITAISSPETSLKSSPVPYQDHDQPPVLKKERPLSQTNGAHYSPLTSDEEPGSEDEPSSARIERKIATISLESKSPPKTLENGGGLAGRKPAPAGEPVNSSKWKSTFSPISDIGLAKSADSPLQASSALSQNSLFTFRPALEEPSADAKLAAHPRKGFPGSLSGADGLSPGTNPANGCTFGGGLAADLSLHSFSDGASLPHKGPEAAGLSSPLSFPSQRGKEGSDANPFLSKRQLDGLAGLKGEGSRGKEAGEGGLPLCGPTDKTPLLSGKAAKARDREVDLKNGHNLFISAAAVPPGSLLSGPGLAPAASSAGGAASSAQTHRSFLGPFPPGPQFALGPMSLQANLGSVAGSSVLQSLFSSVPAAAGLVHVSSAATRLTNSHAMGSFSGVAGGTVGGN
Histone-lysine N-methyltransferase SUV39H2 (Homo sapiens), sequence (Q9H5I1 whole entry, looked up): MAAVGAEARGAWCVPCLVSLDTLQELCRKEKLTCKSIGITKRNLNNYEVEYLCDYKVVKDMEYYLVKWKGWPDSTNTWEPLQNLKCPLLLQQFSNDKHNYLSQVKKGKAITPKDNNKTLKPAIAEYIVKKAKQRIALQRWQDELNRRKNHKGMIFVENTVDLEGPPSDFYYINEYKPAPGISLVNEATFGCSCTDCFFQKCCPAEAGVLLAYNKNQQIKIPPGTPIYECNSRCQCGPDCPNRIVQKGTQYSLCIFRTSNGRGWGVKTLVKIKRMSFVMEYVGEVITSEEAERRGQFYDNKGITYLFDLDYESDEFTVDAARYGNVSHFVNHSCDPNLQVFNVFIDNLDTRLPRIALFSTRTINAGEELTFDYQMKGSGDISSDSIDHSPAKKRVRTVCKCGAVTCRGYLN
Protein arginine N-methyltransferase 7 (Homo sapiens), sequence (Q9NVM4 whole entry): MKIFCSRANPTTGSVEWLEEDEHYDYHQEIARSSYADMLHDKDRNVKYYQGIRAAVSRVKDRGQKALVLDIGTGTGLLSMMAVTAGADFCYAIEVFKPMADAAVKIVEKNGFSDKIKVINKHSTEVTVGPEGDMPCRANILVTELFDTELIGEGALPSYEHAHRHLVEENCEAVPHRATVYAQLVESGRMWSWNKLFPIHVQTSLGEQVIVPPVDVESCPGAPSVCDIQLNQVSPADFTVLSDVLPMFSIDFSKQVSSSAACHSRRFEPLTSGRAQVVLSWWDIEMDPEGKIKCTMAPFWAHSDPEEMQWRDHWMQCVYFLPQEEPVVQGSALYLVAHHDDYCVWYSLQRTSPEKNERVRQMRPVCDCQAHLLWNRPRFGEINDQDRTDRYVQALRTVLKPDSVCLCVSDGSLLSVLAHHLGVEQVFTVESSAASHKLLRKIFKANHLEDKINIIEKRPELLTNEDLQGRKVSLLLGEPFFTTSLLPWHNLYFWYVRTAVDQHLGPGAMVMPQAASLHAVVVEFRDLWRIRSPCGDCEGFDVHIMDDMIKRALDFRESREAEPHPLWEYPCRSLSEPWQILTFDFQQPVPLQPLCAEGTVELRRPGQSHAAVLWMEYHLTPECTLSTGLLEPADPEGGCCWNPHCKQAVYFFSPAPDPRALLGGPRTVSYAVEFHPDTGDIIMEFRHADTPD

inhibition [1]: < 50%
Activity [2]: 100%
Cmax [3]: 3.9 µM
Activity [4]: inactive
Activity [5]: 100%
inhibition [6]: < 50%
Activity [7]: 100%
Activity [8]: Active
DC50 [9]: 34.4 nM
inhibition [11]: < 50%
inhibition [12]: < 50%
inhibition [13]: < 50%
IC50 (MDA-MB-468): 450 nM
IC50 (MV4-11): 170 nM
inhibition [14]: < 50%
inhibition [15]: < 50%
inhibition [17]: < 50%
inhibition [19]: < 50%
inhibition [20]: < 50%
Compound: CCN(c1cc(-c2ccc(CN3CCN(CCC(=O)NCCCCCCCCCCC(=O)N[C@H](C(=O)N4C[C@H](O)C[C@H]4C(=O)NCc4ccc(-c5scnc5C)cc4)C(C)(C)C)CC3)cc2)cc(C(=O)NCc2c(C)cc(C)[nH]c2=O)c1C)C1CCOCC1
inhibition (BT-549 [10]): Active
Activity (BT-549 [16]): Active
Activity [18]: Non-Toxic
